Measured values reported in ChEMBL document CHEMBL4342411, “Novel multitarget 5-arylidenehydantoins with arylpiperazinealkyl fragment: Pharmacological evaluation and investigation of cytotoxicity and metabolic stability” (Bioorg Med Chem, 2019).

What was measured:
Mus musculus [1] = assay: Effect on locomotor activity in Swiss albino mouse at 0.625 to 2.5 mg/kg, ip; assay type: ADME, organism-based; conditions: in vivo
How it was run: (§1)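 Male Swiss albino mice were dosed ip in 1% Tween 80 at 10 ml/kg 60 min before testing. Each mouse was placed individually in a cage in a photobeam activity monitor. Ambulation crossings were counted from 2 to 6 min.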

[2] = Selectivity index, ratio of IC50 for human HaCaT cells to IC50 for human SW480 cells
[3] = target: T1, 5-hydroxytryptamine receptor 7 (Homo sapiens, UniProt P34969); assay: biochemical; assay type: cell-based, CHO
T1 sequence (P34969 whole entry): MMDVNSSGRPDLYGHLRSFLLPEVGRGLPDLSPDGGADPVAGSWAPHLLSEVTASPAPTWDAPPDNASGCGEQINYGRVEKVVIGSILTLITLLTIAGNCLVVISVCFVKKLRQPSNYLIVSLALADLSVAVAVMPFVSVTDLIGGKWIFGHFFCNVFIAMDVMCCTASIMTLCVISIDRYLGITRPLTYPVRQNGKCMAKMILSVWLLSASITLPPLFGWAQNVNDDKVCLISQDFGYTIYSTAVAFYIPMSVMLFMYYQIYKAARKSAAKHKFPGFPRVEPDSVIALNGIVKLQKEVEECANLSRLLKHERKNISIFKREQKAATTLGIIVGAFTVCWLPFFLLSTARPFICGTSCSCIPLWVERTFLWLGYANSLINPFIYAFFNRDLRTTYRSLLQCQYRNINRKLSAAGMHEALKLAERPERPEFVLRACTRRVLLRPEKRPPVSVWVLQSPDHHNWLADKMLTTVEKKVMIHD

SW480 = assay: Cytotoxicity against human SW480 cells assessed as growth inhibition measured after 72 hrs by MTT assay; assay type: functional, cell-based; conditions: SW480, 72 h
How it was run: (§2)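 Cells were seeded at 1 × 10^4 per well: SW480 in MEM, PC3 in RPMI 1640, HaCaT in DMEM high glucose, each with 10% FBS. Compounds were added at 10–140 µM and incubated for 72 h. MTT was then added at 0.5 mg/mL in serum-free medium for 4 h at 37 °C. Formazan was dissolved in DMSO/isopropanol (1:1) and read at 570 nm. IC50 was given in µM; untreated cells served as control.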

PC-3 = assay: Cytotoxicity against human PC3 cells assessed as growth inhibition measured after 72 hrs by MTT assay; assay type: functional, cell-based; conditions: PC-3, 72 h; how it was run: as §2
[4] = target: T1, 5-hydroxytryptamine receptor 7; assay: Antagonist activity at human recombinant 5-HT7 receptor expressed in CHOK1 cells measured after 60 mins in the presence of serotonin by LANCE TR-FRET assay; assay type: cell-based
[5] = Selectivity index, ratio of IC50 for human HaCaT cells for human PC3 cells; assay type: toxicity; conditions: HaCaT cells versus PC3 cells, read-out: Ratio IC50
[6] = target: T2, 5-hydroxytryptamine receptor 1A (Homo sapiens) (UniProt P08908); assay: Antagonist activity at human recombinant 5-HT1A receptor expressed in CHOK1 cells incubated for 25 mins followed by addition of […] by microbeta2 scintillation counter relative to control; assay type: cell-based
T2 sequence (whole entry): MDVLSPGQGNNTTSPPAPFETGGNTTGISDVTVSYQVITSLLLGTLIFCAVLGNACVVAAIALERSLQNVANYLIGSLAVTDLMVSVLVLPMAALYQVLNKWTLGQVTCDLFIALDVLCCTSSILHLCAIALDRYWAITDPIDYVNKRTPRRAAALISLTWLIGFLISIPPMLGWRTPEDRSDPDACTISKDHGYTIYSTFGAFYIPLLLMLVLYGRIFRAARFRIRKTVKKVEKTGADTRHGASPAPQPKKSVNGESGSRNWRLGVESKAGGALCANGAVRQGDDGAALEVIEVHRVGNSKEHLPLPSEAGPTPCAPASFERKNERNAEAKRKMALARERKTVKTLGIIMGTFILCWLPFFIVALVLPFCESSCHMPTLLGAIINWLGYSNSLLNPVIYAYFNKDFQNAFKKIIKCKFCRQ
How it was run: (§3)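 Aequorin Ca2+ assay in antagonist mode in CHO-K1 cells expressing human 5-HT1A, Gα16 and mitochondrial aequorin, loaded with 5 μM coelenterazine h. Cells were injected onto the compounds (8–10 concentrations) and incubated for 25 min.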

[7] = target: T1, 5-hydroxytryptamine receptor 7; assay: Agonist activity at human recombinant 5-HT7 receptor expressed in CHOK1 cells by LANCE TR-FRET assay relative to control; assay type: cell-based
How it was run: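 cAMP assay in CHO-K1 cells expressing human 5-HT7 […], at 2x10^5 cells/ml in HBSS with 5 mM HEPES, IBMX and 0.1% BSA, pH 7.4. Cells were stimulated with the compounds (8 concentrations) for 60 min at room temperature. cAMP was read by LANCE Ultra TR-FRET after 1 h with tracer and antibody. EC50 was obtained by nonlinear regression.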

in vitro [8] = conditions: CD1, mouse
[9] = target: 5-hydroxytryptamine receptor 6 (Homo sapiens) (UniProt P50406); assay: Displacement of [3H]-LSD from human recombinant 5-HT6 receptor expressed in CHO cells at 10^-6 M incubated for 60 mins by microbeta2 scintillation counter relative to control; assay type: cell-based
Sequence of 5-hydroxytryptamine receptor 6 (Homo sapiens) (P50406 whole entry): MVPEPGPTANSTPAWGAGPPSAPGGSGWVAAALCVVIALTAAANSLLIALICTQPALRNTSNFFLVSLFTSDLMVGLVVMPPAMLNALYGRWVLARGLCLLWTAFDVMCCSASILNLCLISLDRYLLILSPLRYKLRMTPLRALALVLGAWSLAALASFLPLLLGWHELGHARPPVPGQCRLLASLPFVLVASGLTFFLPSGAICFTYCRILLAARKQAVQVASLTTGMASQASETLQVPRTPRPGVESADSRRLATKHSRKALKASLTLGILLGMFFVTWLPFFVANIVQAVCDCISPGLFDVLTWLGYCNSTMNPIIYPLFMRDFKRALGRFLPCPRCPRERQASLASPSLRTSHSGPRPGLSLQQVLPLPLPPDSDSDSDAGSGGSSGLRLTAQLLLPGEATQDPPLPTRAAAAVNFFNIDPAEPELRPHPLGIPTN
How it was run: (§4)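 Radioligand displacement from recombinant human receptor membranes, tested at two final concentrations (10^-6 and 10^-7 M), with scintillation counting. Results were expressed as percent inhibition of specific binding.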

[10] = target: T3, 5-hydroxytryptamine receptor 1A (Homo sapiens, UniProt P08908); assay: Antagonist activity at human recombinant 5-HT1A receptor expressed in CHOK1 cells incubated for 25 mins followed by addition of methiothepin by microbeta2 scintillation counter; assay type: cell-based; how it was run: as §3
T3 sequence (P08908 whole entry): T2 sequence (whole entry)

[11] = target: 5-hydroxytryptamine receptor 2A (Homo sapiens) (UniProt P28223); conditions: HEK293, at 0.1 µM
Sequence of 5-hydroxytryptamine receptor 2A (Homo sapiens) (P28223 whole entry): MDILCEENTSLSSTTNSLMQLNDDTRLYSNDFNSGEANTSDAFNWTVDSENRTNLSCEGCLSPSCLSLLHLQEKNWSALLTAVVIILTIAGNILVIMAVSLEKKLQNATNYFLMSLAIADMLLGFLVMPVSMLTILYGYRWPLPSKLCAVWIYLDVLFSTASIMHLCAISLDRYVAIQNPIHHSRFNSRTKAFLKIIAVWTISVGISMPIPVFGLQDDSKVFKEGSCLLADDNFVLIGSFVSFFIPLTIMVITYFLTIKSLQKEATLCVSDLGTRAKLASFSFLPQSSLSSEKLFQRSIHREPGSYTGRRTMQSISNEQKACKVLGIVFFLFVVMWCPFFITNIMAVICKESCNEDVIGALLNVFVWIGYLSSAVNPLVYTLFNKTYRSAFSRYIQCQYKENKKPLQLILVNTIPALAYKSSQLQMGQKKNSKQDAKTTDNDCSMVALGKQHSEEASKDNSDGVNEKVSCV

[12] = target: T2, 5-hydroxytryptamine receptor 1A (Homo sapiens); assay: Agonist activity at human recombinant 5-HT1A receptor expressed in CHOK1 cells measured after 1 hr by microbeta2 scintillation counter relative to control; assay type: cell-based
How it was run: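 Aequorin Ca2+ assay in CHO-K1 cells coexpressing mitochondrial aequorin, human 5-HT1A and Gα16. Thawed cells were loaded with coelenterazine h (5 μM final) for 16 h at 16 °C in the dark with agitation, then diluted to 5000 cells/ml. After 1 h they were injected onto the compounds (8–10 concentrations) and luminescence was recorded for 30 s.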

[13] = target: T2, 5-hydroxytryptamine receptor 1A (Homo sapiens); assay: Antagonist activity at human recombinant 5-HT1A receptor expressed in CHOK1 cells assessed as equilibrium binding constant incubated for 25 mins followed by addition of methiothepin by microbeta2 scintillation counter; assay type: cell-based; conditions: in the assay text read “serotonin” for “methiothepin”; how it was run: as §3
in vitro [14] = conditions: CD1, mouse, liver microsomes
[15] = target: 3',5'-cyclic-AMP phosphodiesterase 4B (Homo sapiens) (UniProt Q07343); assay: Inhibition of human recombinant full length N-terminal GST-tagged PDE4B1 expressed in baculovirus infected Sf9 cells at 10^-5 M using cAMP as substrate incubated for 20 mins followed by substrate addition by luciferase assay relative to control
Sequence of 3',5'-cyclic-AMP phosphodiesterase 4B (Homo sapiens) (Q07343 whole entry): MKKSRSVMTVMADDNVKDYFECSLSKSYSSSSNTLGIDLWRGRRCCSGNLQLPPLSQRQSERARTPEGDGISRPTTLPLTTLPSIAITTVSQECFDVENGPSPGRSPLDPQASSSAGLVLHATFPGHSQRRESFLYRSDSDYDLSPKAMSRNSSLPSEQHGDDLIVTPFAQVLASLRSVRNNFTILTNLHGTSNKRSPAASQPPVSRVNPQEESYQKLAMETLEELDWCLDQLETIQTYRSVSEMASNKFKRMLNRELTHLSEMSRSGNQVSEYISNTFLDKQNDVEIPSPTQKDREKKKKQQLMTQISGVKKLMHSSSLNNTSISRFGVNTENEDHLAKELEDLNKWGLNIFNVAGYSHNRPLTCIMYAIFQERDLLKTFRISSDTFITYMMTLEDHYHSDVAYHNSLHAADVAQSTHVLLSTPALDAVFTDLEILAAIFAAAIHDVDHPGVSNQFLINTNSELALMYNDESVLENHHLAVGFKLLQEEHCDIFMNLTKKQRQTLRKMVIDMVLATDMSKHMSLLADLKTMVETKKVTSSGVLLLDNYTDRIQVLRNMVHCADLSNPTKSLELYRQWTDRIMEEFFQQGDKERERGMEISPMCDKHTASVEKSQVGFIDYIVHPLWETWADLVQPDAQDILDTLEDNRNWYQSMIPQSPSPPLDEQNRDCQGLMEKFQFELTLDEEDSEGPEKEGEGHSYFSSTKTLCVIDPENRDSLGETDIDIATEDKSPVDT

HaCaT = assay: Cytotoxicity against human HaCaT cells assessed as growth inhibition measured after 72 hrs by MTT assay; assay type: cell-based; how it was run: as §2
[16] = target: T1, 5-hydroxytryptamine receptor 7; assay: Antagonist activity at human recombinant 5-HT7 receptor expressed in CHOK1 cells assessed as equilibrium binding constant measured after 60 mins in the presence of serotonin by LANCE TR-FRET assay; assay type: cell-based
[17] = target: T3, 5-hydroxytryptamine receptor 1A; assay: Displacement of [3H]-8-OH-DPAT from human recombinant 5-HT1A receptor expressed in HEK293 cells incubated for 60 mins by microbeta2 scintillation counter; assay type: cell-based
[18] = target: T1, 5-hydroxytryptamine receptor 7; assay: Antagonist activity at human recombinant 5-HT7 receptor expressed in CHOK1 cells measured after 60 mins in the presence of serotonin by LANCE TR-FRET assay relative to control; assay type: cell-based
[19] = Metabolic stability in mouse liver microsomes assessed as metabolite formation measured after 30 mins in the presence of NADPH by LC-MS/MS analysis; assay type: ADME, Microsome; conditions: 0.5 h
How it was run: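 Compound (20 µM final) was preincubated with mouse liver microsomes (0.4 mg/mL) in 100 mM potassium phosphate, pH 7.4, at 37 °C for 15 min. The reaction was started with an NADPH-regenerating system and sampled at 5, 15 and 30 min. Levallorphan internal standard was added, the reaction was stopped with perchloric acid, and samples were analysed by LC-MS/MS. No-NADPH incubations served as negative controls.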

[20] = target: 5-hydroxytryptamine receptor 6 (Homo sapiens) (UniProt P50406); assay: Displacement of [3H]-LSD from human recombinant 5-HT6 receptor expressed in CHO cells at 10^-7 M incubated for 60 mins by microbeta2 scintillation counter relative to control; assay type: cell-based; how it was run: as §4
[21] = target: 5-hydroxytryptamine receptor 2A (Homo sapiens) (UniProt P28223); conditions: HEK293, at 1 µM
Mus musculus [22] = assay: Antidepressant activity in Swiss albino mouse assessed as decrease in immobility time at 0.625 to 2.5 mg/kg, ip measured after 60 mins by forced swim test relative to control; assay type: functional; parameters: scale not given: the % may be the effect or the level left
How it was run: (§5)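 Male Swiss albino mice (22–26 g), 7–10 per dose, were dosed ip in 1% Tween 80 at 10 ml/kg 60 min before the test. In the Porsolt test, each mouse was placed for 6 min in a cylinder with 6 cm of water at 23–25 °C. Immobility was scored over the last 4 min and compared with vehicle controls by ANOVA/Bonferroni.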

[23] = target: 3',5'-cyclic-AMP phosphodiesterase 4B (Homo sapiens) (UniProt Q07343); conditions: Sf9, 10^-5.5 M
Mus musculus [24] = assay: Effect on locomotor activity in Swiss albino mouse at 0.625 mg/kg, ip; assay type: ADME, organism-based; conditions: in vivo; how it was run: as §1
Mus musculus [25] = assay: Antidepressant activity in Swiss albino mouse assessed as decrease in immobility time at 0.625 mg/kg, ip measured after 60 mins by forced swim test relative to control; assay type: functional; parameters: scale not given: the % may be the effect or the level left; how it was run: as §5
[26] = in the assay text read “serotonin” for “methiothepin”, read-out: IC50

Row | SMILES | Ki [3] [nM] | inhibition [9] [%] | inhibition [11] [%] | inhibition [15] [%] | Ki [17] [nM] | inhibition [20] [%] | inhibition [21] [%] | also measured
1 | COc1ccc(/C=C2\NC(=O)N(CCCCN3CCN(c4ccccc4OC)CC3)C2=O)cc1OC1CCCC1 | 1 | 5 | 50 | 14 | 1 | 0 | 95 | Activity (Mus musculus [1]): Non-Toxic; Ratio IC50 [2]: 0.81; IC50 (SW480): 185 µM; IC50 (PC-3): 254 µM; IC50 [4]: 219 nM; selectivity ratio [5]: 0.59; Emax [6]: 3%; Emax [7]: 14%; half-life (in vitro [8]; liver microsomes): 12.8 min; IC50 [10, 26]: 54 nM; IC50 ([10]; read-out: pIC50 (converted)): 61.7 nM; Emax [12]: 6%; Kb [13]: 1.7 nM; microsomal CLint (in vitro [14]): 136 µL/min/mg; IC50 (HaCaT): 151 µM; Kb [16]: 73 nM; Emax [18]: 33%; Drug metabolism [19]: Metabolite_Detected; Activity (Mus musculus [22]): 30%
2 | COc1ccc(/C=C2\NC(=O)N(CCCCN3CCN(c4ccccc4OC)CC3)C2=O)cc1OC | 16 | 9 | 31 | 8 | 7 | 0 | 87 | –
3 | COc1ccc(/C=C2\NC(=O)N(CCCN3CCN(c4ncccn4)CC3)C2=O)cc1OC1CCCC1 | > 1000 | 23 | 33 | 9 | 85 | 0 | 89 | –
4 | COc1ccc(/C=C2\NC(=O)N(CCCN3CCN(c4ccccc4OC)CC3)C2=O)cc1OC1CCCC1 | 6 | 13 | 44 | 3 | 37 | 0 | 96 | –
5 | COc1ccc(/C=C2\NC(=O)N(CCCCN3CCN(c4ncccn4)CC3)C2=O)cc1OC | 933 | 0 | 0 | 14 | 45 | 0 | 41 | –
6 | CC1CCN(CC[C@H]2CCCN2S(=O)(=O)c2cccc(O)c2)CC1 | – | – | – | – | – | – | – | Emax [18]: 8%
7 | CSc1ccc2c(c1)C(N1CCN(C)CC1)Cc1ccccc1S2 (stereo unspecified) | – | 99 | – | – | – | 99 | – | –
8 | COc1cccc2c1C(=O)c1c(O)c3c(c(O)c1C2=O)C[C@@](O)(C(=O)CO)C[C@@H]3O[C@H]1C[C@H](N)[C@H](O)[C@H](C)O1 [DOXORUBICIN] | – | – | – | – | – | – | – | IC50 (SW480): 0.29 µM; IC50 (PC-3): 0.59 µM; IC50 (HaCaT): 0.235 µM
9 | COc1ccc(/C=C2\NC(=O)N(CCCCN3CCN(c4ncccn4)CC3)C2=O)cc1OC1CCCC1 | 298 | 8 | 19 | 10 | 64 | 0 | 78 | –
10 | COc1ccc(C2CNC(=O)C2)cc1OC1CCCC1 (stereo unspecified) | – | – | – | – | – | – | – | inhibition [23]: 84%
11 | COc1ccc(/C=C2\NC(=O)N(CCCN3CCN(c4ncccn4)CC3)C2=O)cc1OC | 74 | 15 | 23 | 1 | 12 | 8 | 78 | –
12 | COc1ccc(/C=C2\NC(=O)N(CCCN3CCN(c4cccc(Cl)c4Cl)CC3)C2=O)cc1OC | 22 | 72 | 61 | 5 | 53 | 0 | 97 | –
13 | COc1ccc(/C=C2\NC(=O)N(CCCN3CCN(c4ccccc4OC)CC3)C2=O)cc1OC | 42 | 0 | 25 | 9 | 13 | 0 | 83 | –
14 | COc1ccc(/C=C2\NC(=O)N(CCCCN3CCN(c4cccc(Cl)c4Cl)CC3)C2=O)cc1OC1CCCC1 | 125 | 34 | 39 | 3 | 132 | 8 | 90 | –
15 | COc1ccc(/C=C2\NC(=O)N(CCCN3CCN(c4cccc(Cl)c4Cl)CC3)C2=O)cc1OC1CCCC1 | 380 | 70 | 27 | 3 | > 1000 | 0 | 96 | –
16 | COc1ccc(/C=C2\NC(=O)N(CCCCN3CCN(c4cccc(Cl)c4Cl)CC3)C2=O)cc1OC | 0.8 | 82 | 82 | 5 | 0.2 | 6 | 98 | Ratio IC50 [2]: 1.16; IC50 (SW480): 255 µM; Activity (Mus musculus [24]): Non-Toxic; IC50 (PC-3): 227 µM; IC50 [4]: 163 nM; selectivity ratio [5]: 1.31; Activity (Mus musculus [25]): 27%; Emax [6]: 15%; Emax [7]: 13%; IC50 [10, 26]: 39 nM; Emax [12]: 12%; Kb [13]: 1.3 nM; IC50 (HaCaT): 296 µM; Kb [16]: 54.3 nM; Emax [18]: 37%
17 | CC(C)NCC(O)COc1cccc2ccccc12 (stereo unspecified) [PROPRANOLOL] | – | – | – | – | – | – | – | half-life (in vitro [8]; microsomes): 84.5 min
